High-throughput results deposited in PubChem by several laboratories.
FID counter: compounds displacing fluorescent DNA intercalator, primary screen, artefact control for HCV NS3 helicase inhibitor project, biochemical, FID fluorescence; inhibition, % at 7.9 µM; DNA fluorescent intercalator displacement; actives 0.17% (n = 290,000); in the data active = inhibition above about 37%;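 note: 0% = vehicle and 100% = reference compound; higher means more ethidium bromide displaced from hairpin DNA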
PABP polyA inh: PABP poly(A) RNA binding inhibitors, primary screen, biochemical, fluorescence polarization, uHTS. actives 1% (n = 290,000). inhibition, % at 35 µM. AID 2014, 2009;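 note: calls also rest on retests at 20 µM and on dose response follow-up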
eIF4H inh: human eIF4H binding inhibitors, primary screen, translation initiation inhibitor project, biochemical, uHTS, fluorescence polarization; actives 0.94% (n = 290,000); inhibition, % at 35 µM; eIF4H fluorescence polarization binding assay; Eukaryotic translation initiation factor 4H (Homo sapiens), Q15056; AID 2012, 2009;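 note: calls also rest on retests at 20 µM and on dose response follow-up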
MLLE-PAM2 inh: inhibitors of PABP1 MLLE–PAM2 peptide binding, primary screen, biochemical, fluorescence polarization, FITC-PAM2, GST-MLLE | Polyadenylate-binding protein 1 (Homo sapiens), P11940 | inhibition, % at 20 µM | actives 0.36% (n = 360,000); in the data active = inhibition above about 35%, passing the limit was not always enough;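 note: plate controls were DMSO wells with GST-MLLE for no effect and wells lacking GST-MLLE protein for full effect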
NS3 helicase inh: inhibitors of HCV NS3 helicase, primary screen, biochemical, Cy5 molecular beacon fluorescence | NS3 helicase DNA unwinding | inhibition, % at 10.9 µM | actives 0.56% (n = 290,000) | AID 1800, 2009;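 active = inhibition above the mean of all tested compounds plus 3 SD, set per campaign, cut at about 35% in these data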;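 note: 0% = DMSO wells and 100% = thioflavine S control wells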
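Assay system – hepatitis C virus NS3 helicase domain fragment enzyme · Buffer or medium – MOPS pH 6.5, MgCl2, DTT, Tween20, BSA · Reagent – Cy5/quencher beacon DNA duplex and ATP to start · Compound – single 10.9 µM dose · Timing – 1 h at 25 °C · Technique – Cy5 beacon fluorescence read at start and 1 h · Measure – % inhibition of unwinding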
HCV core dimer: inhibitors of HCV core protein dimerization, primary screen, biochemical, TR-FRET, high-throughput | TR-FRET GST/Flag-core106 dimerization, 1536-well | inhibition, % at 5 µM | actives 0.33% (n = 300,000) | AID 1899, 2009;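 active = inhibition above the mean of all tested compounds plus 3 SD, set per screening campaign, cut at about 45% in these data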
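Assay system: tagged HCV core106 pair (GST and Flag); medium: KF-containing HEPES buffer, pH 7.45, DTT, CHAPS, BSA; also added: Eu donor and XL665 acceptor anti-tag antibodies; dosing: 5 µM single dose; timing: compound-protein-antibody incubation 4 h at 22.5 °C; signal: TR-FRET 671 and 617 nm emission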
Numbers without * were called inactive. Compounds with a hit are over-represented: about 2% of the library has one in this group of screens. Unless noted, the rule behind the calls is not given here.

Results for Cc1ccc(S(=O)(=O)Nc2cc(Cl)c(O)c3ncccc23)cc1 ?
FID counter: -9.9; PABP polyA inh: -3.6; eIF4H inh: 17.6; MLLE-PAM2 inh: 40.7*; NS3 helicase inh: 6.8; HCV core dimer: -31.1

What do the screens show for `CCN(CC)S(=O)(=O)c1ccc(OC)c(NC(=O)Cc2cccs2)c1`?
FID counter: -20.4; PABP polyA inh: 10.4; eIF4H inh: 62.1; MLLE-PAM2 inh: 1.1; NS3 helicase inh: 16.3; HCV core dimer: 49.8*

What do the screens show for `COC(=O)c1c(C)[nH]c(O)c1C=Nc1ccc(C(C)C)cc1`?
FID counter: -7.3; PABP polyA inh: 80.2*; eIF4H inh: 85.3*; MLLE-PAM2 inh: -78.0; NS3 helicase inh: 12.9; HCV core dimer: -17.5

Results for Cc1cc(NS(=O)(=O)c2ccc(NC(=S)NC(=O)c3ccc(F)cc3)cc2)no1 ?
FID counter: -27.9; PABP polyA inh: 12.0; eIF4H inh: 1.6; MLLE-PAM2 inh: 39.8*; NS3 helicase inh: 15.2; HCV core dimer: 7.2

What do the screens show for `COc1cc(/C=C2\CCc3c2nc2ccccc2c3C(=O)O)cc(OC)c1OC`?
FID counter: -26.9; PABP polyA inh: 65.6*; eIF4H inh: 86.7*; MLLE-PAM2 inh: 2.3; NS3 helicase inh: 20.4; HCV core dimer: 9.8

What do the screens show for `C/C(=N/NC(=O)c1cc2ccccc2cc1O)C1C(=O)c2ccccc2C1=O`?
FID counter: -0.2; PABP polyA inh: 54.2*; eIF4H inh: 45.0; MLLE-PAM2 inh: -36.0; NS3 helicase inh: -3.4; HCV core dimer: 13.1

Results for CCNC(=S)NS(=O)(=O)c1ccc(CC)cc1 ?
FID counter: 1.7; PABP polyA inh: 1.1; eIF4H inh: -10.5; MLLE-PAM2 inh: 33.0; NS3 helicase inh: -6.6; HCV core dimer: 1.9

How did COC(=O)C1=C(C(=O)OC)C(c2cc(Cl)ccc2O)c2sc(=O)[nH]c2S1 (centres undefined) do in these assays?
FID counter: 2.1; PABP polyA inh: 1.9; eIF4H inh: 6.6; MLLE-PAM2 inh: 33.3; NS3 helicase inh: 13.9; HCV core dimer: -3.8

How did COc1cc2cc(CN(Cc3nnnn3Cc3ccco3)C3CCCCC3)c(=O)[nH]c2cc1OC do in these assays?
FID counter: -2.9; PABP polyA inh: 63.8*; eIF4H inh: 61.3*; MLLE-PAM2 inh: 12.9; NS3 helicase inh: 16.3; HCV core dimer: 8.2

Results for CN(C)CCCN(CCCN(C)C)C(=S)Nc1ccc(S(=O)(=O)N2CCOCC2)cc1 ?
FID counter: 37.4*; PABP polyA inh: -0.4; eIF4H inh: 1.6; MLLE-PAM2 inh: -1.6; NS3 helicase inh: 10.2; HCV core dimer: -1.7

Results for COC(=O)c1ccsc1NC(=O)CN1CCN(c2ncccn2)CC1 ?
FID counter: -30.4; PABP polyA inh: 6.1; eIF4H inh: 10.2; MLLE-PAM2 inh: -2.7; NS3 helicase inh: -4.2; HCV core dimer: 1.2

What do the screens show for `Cc1nnc(NC(=O)c2cc(-c3ccco3)nc3ccccc23)s1`?
MLLE-PAM2 inh: 11.2; HCV core dimer: 78.0*

Results for CCOC(=O)N1CCN(c2nc3ccccc3nc2C(C#N)S(=O)(=O)c2ccc(C)cc2)CC1 (centres undefined) ?
FID counter: -4.0; PABP polyA inh: 118.4*; eIF4H inh: 121.5*; MLLE-PAM2 inh: 7.7; NS3 helicase inh: -0.7; HCV core dimer: -1.5

Results for CCC(C)N(C(=O)COC(=O)CSc1ccc(C)c(C)c1)C1CCS(=O)(=O)C1 (centres undefined) ?
MLLE-PAM2 inh: -9.8

Results for CCCCC(=O)N(C)c1c(CC)nc2c(OCC(=O)c3ccc(F)cc3)cccn12 ?
MLLE-PAM2 inh: -13.7

How did O=C1OC(/C=C/c2ccccc2)=NC/1=C/C=C/c1ccccc1 do in these assays?
FID counter: -30.2; PABP polyA inh: -6.5; eIF4H inh: 48.4; MLLE-PAM2 inh: -2.6; NS3 helicase inh: 17.2; HCV core dimer: 19.1

How did CCc1nc2ccc(C(=O)N3CCN(C(=O)c4ccco4)CC3)cn2c1N(CC)Cc1cccc(Br)c1 do in these assays?
MLLE-PAM2 inh: 14.4

What do the screens show for `Cc1cc([N+](=O)[O-])nn1CC(=O)N/N=C/c1ccccc1O`?
FID counter: -6.3; PABP polyA inh: -5.1; eIF4H inh: 15.2; MLLE-PAM2 inh: 11.6; NS3 helicase inh: 3.2; HCV core dimer: 5.6

Results for CCCNC(=O)c1cc(C2CCCCN2C(=O)OCC(C)C)on1 (centres undefined) ?
MLLE-PAM2 inh: -4.9

What do the screens show for `CCCn1nc(C(=O)Nc2ccc(S(=O)(=O)Nc3nccs3)cc2)c2ccccc2c1=O`?
FID counter: -22.2; PABP polyA inh: 74.6*; eIF4H inh: 57.6*; MLLE-PAM2 inh: -38.9; NS3 helicase inh: -4.0; HCV core dimer: 14.1

How did CC1C2C(C)N(C)C(=O)N(C)C2N(C)C(=O)N1C (centres undefined) do in these assays?
FID counter: 0.3; PABP polyA inh: 33.8; eIF4H inh: 32.3; MLLE-PAM2 inh: 53.5*; NS3 helicase inh: 2.4; HCV core dimer: -1.4

What do the screens show for `Brc1csc(C=Nc2ccc3c(c2)OCCOCCOCCOCCO3)c1`?
FID counter: 0.9; PABP polyA inh: 20.7; eIF4H inh: 32.3; MLLE-PAM2 inh: 6.9; NS3 helicase inh: -3.4; HCV core dimer: -4.2

Results for Cc1cc(C2C(C#N)=C(N)SC(N)=C2C#N)c(C)s1 ?
FID counter: 2.5; PABP polyA inh: inconclusive; eIF4H inh: inconclusive; MLLE-PAM2 inh: -53.8; NS3 helicase inh: 20.3; HCV core dimer: 51.2*

What do the screens show for `O/N=C/c1cn(-c2ccccc2)nn1`?
FID counter: -8.5; PABP polyA inh: -8.2; eIF4H inh: -7.0; MLLE-PAM2 inh: 0.3; NS3 helicase inh: -0.6; HCV core dimer: -5.3

How did Cc1nnc(SCC(=O)Nc2sccc2C#N)n1Cc1ccccc1 do in these assays?
FID counter: -13.4; PABP polyA inh: 70.1*; eIF4H inh: 28.8*; MLLE-PAM2 inh: -12.3; NS3 helicase inh: 9.6; HCV core dimer: 40.8

Results for COc1cccc(NC(=O)C2CCN(c3cnccn3)CC2)c1 ?
FID counter: -11.8; PABP polyA inh: -1.9; eIF4H inh: -12.0; MLLE-PAM2 inh: -13.8; NS3 helicase inh: -0.2; HCV core dimer: -0.6

How did C=CCc1ccc(OCC(O)CN2CCCCC2)c(OC)c1 (centres undefined) do in these assays?
FID counter: 8.5; PABP polyA inh: -9.4; eIF4H inh: -9.4; MLLE-PAM2 inh: -32.2; NS3 helicase inh: -3.7; HCV core dimer: -3.1
